Activity calls are given as the source filed them. The rule behind the calls is not given here.
Tests used:
[1] = Inhibition of 5-lipoxygenase in bovine polymorphonuclear leucocytes assessed as formation of LTB4 by HPLC method; type: cell-based; conditions: Bos taurus
[2] = target: T1, Prostaglandin E synthase (Homo sapiens) (UniProt O14684); experiment: Inhibition of mPGES1 in IL1-beta treated human A549 cell microsomal membrane assessed as residual enzyme activity at 10 uM after 1 min by measuring PGE2 level using RP-HPLC method relative to control; type: microsomes; conditions: Microsome
T1 sequence (whole entry): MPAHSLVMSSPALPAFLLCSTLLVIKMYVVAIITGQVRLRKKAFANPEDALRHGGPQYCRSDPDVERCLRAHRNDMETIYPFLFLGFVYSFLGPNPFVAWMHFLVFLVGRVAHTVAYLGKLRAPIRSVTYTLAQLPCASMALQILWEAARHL
Procedure, shortened: (§1)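 Cell-free assay using microsomes from A549 cells as the PGE2 synthase source. Compounds were tested at four concentrations (10 μM, 1 μM, 100 nM, 10 nM; 1 nM where needed) in 0.1% DMSO vehicle. Read-out was PGE2 level as a percentage of vehicle control, n=3-5, with ANOVA and Tukey HSD versus vehicle.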

[3] = target: T2, Prostaglandin G/H synthase 1 (Ovis aries) (UniProt P05979); experiment: Inhibition of ovine COX1 assessed as residual enzyme activity at 30 uM preincubated for 5 mins by measuring 12-HHT level using HPLC method relative to control
T2 sequence (whole entry): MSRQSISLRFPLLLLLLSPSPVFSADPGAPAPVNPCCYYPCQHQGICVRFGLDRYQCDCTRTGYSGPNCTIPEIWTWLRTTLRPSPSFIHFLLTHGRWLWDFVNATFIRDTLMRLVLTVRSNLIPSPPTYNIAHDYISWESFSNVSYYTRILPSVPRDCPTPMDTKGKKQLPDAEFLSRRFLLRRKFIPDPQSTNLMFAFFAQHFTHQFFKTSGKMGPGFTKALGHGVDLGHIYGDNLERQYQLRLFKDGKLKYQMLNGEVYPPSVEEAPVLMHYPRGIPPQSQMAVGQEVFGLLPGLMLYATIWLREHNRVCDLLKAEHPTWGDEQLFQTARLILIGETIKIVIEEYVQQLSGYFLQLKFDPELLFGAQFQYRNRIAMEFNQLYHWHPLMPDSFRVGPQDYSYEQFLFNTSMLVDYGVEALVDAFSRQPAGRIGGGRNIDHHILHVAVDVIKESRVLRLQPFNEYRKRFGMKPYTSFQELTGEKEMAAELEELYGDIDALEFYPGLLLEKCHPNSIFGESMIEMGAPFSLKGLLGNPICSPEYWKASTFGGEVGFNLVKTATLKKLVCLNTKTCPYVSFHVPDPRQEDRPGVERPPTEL
Procedure, shortened: (§2)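 Isolated COX-1 and COX-2 enzymes were each exposed to inhibitor at 30 μM in 0.1% DMSO vehicle. Activity was read as 12-HHT concentration as a percentage of vehicle control, n=3-5, with ANOVA and Tukey HSD versus vehicle.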

[4] = target: T3, Prostaglandin G/H synthase 2 (Homo sapiens) (UniProt P35354); experiment: Inhibition of human recombinant COX2 assessed as residual activity at 30 uM preincubated for 5 mins by measuring 12-HHT level using HPLC method relative to control; procedure, shortened: as §2
T3 sequence (whole entry): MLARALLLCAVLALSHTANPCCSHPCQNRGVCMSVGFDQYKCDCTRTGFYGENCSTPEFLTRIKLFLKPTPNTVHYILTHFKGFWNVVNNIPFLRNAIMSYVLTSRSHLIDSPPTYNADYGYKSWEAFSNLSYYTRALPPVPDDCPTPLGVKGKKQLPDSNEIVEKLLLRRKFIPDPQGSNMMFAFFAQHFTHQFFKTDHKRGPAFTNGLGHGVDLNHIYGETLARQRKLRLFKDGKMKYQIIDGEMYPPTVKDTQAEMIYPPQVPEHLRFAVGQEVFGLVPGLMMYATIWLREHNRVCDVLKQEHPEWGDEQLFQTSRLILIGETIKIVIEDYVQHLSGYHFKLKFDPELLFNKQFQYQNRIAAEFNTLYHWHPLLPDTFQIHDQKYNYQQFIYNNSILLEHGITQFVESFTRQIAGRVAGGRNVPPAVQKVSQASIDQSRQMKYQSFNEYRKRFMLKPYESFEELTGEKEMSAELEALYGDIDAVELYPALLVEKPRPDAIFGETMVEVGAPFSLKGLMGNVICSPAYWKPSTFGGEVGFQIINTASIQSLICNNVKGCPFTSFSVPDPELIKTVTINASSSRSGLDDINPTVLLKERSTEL

Prostaglandin E synthase [5] = target: T4, Prostaglandin E synthase (Homo sapiens, UniProt O14684); experiment: Inhibition of mPGES1 in IL1-beta treated human A549 cell microsomal membrane assessed as residual enzyme activity after 1 min by measuring PGE2 level using RP-HPLC method; type: microsomes, Microsome; procedure, shortened: as §1
T4 sequence (O14684 whole entry): T1 sequence (whole entry)

Prostaglandin E synthase [6] = target: T4, Prostaglandin E synthase; experiment: Inhibition of mPGES1 in IL1-beta treated human A549 cell microsomal membrane assessed as blockade of PGH2 to PGE2 conversion after 1 min; type: microsomes, Microsome; procedure, shortened: as §1
[7] = Inhibition of rat mPGES1

| SMILES | IC50 [1] [µM] | Activity [2] [%] | Activity [3] | Activity [4] | IC50 (Prostaglandin E synthase [5]) [µM] | IC50 (Prostaglandin E synthase [6]) [µM] | IC50 [7] [µM] |
| --- | --- | --- | --- | --- | --- | --- | --- |
| CC1(C)Cc2c(-c3ccccc3)c(-c3ccc([N+](=O)[O-])cc3)c(CC(=O)O)n2C1 | 1.5 | 58.8 | – | – | – | – | – |
| CC1(C)Cc2c(-c3ccccc3)c(-c3ccc(Cl)cc3)c(CC(=O)NS(=O)(=O)c3ccccc3)n2C1 | 0.25 | 28.7 | 25.8% | 43.4% | 4.5 | – | – |
| O=C(O)Cc1c(-c2ccc(Cl)cc2)c(-c2ccccc2)c2n1CCC2 | 1.6 | 65.3 | – | – | – | – | – |
| CC1(C)Cc2c(-c3ccccc3)c(-c3ccc(C(C)(C)C)cc3)c(CC(=O)O)n2C1 | 0.18 | 53.8 | inactive | inactive | – | – | – |
| CC1(C)Cc2c(-c3ccccc3)c(-c3ccc(C(F)(F)F)cc3)c(CC(=O)O)n2C1 | 0.31 | 56.1 | – | – | – | – | – |
| CC1(C)Cc2c(-c3ccccc3)c(-c3ccc(Cl)cc3)c(CC(=O)O)n2C1 [LICOFELONE] | 0.18 | 44.9 | 12.4% | 53.7% | 6.7 | 6 | – |
| CC1(C)Cc2c(-c3ccccc3)c(-c3ccc4ccoc4c3)c(CC(=O)O)n2C1 | – | 42.1 | 94% | 75.8% | 6.2 | – | – |
| CC1(C)Cc2c(-c3ccccc3)c(-c3ccc(Cl)cc3)c(CC(=O)NS(C)(=O)=O)n2C1 | 0.23 | 63.1 | – | – | – | – | – |
| CCC1(CC)Cc2c(-c3ccccc3)c(-c3ccc(Cl)cc3)c(CC(=O)NS(C)(=O)=O)n2C1 | – | 38.5 | – | – | 5.9 | – | – |
| CC1(C)Cc2c(-c3ccccc3)c(-c3ccc(Cl)cc3)c(Cc3nnn[nH]3)n2C1 | 0.5 | 27.9 | 37.4% | 46.5% | 3.9 | – | – |
| CC1(C)Cc2c(-c3ccccc3)c(-c3ccc(Cl)cc3)c(CCC(=O)O)n2C1 | – | 47.4 | 82.9% | inactive | 7.2 | – | – |
| CC(C)c1ccc2c(c1)c(SC(C)(C)C)c(CC(C)(C)C(=O)O)n2Cc1ccc(Cl)cc1 | – | 22.5 | 19.5% | 56.7% | – | – | 3.2 |
| Cc1ccc(S(=O)(=O)NC(=O)CCc2c(-c3ccc(Cl)cc3)c(-c3ccccc3)c3n2CC(C)(C)C3)cc1 | – | 23.2 | 29.2% | inactive | 2.1 | – | – |
| Cc1ccc(S(=O)(=O)NC(=O)Cc2c(-c3ccc(Cl)cc3)c(-c3ccccc3)c3n2CC(C)(C)C3)cc1 | 0.26 | 32.2 | 8.6% | 13.6% | 4.8 | – | – |
| O=C(O)CCc1c(-c2ccc(Cl)cc2)c(-c2ccccc2)c2n1CCC2 | 1.9 | 20.8 | – | – | 1.8 | – | – |
